This is a sample that favours compounds with a hit; in the whole collection about 1.9% have one here.
PGC1a acetyl inh = modulators of PGC1a acetylation. U2OS PGC1a acetylation, AlphaScreen anti-acetyl-lysine; with virally co-expressed GCN5 acetyltransferase. inhibition, % at 15.6 µM. 0.17% of 350,000 active;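 active = every replicate shows inhibition of at least 40%; inconclusive = mean inhibition at least 40% but some replicate below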;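 also: 0% = neutral control wells and 100% = positive control wells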
Xi reactivation = X-chromosome reactivation activator; 0.055% of 360,000 active; XiGFP mouse fibroblasts, % GFP-positive cells imaging, 3 d; cells co-treated with 5-aza-dC sensitizer; scaled so ellipticine positive control = 100%; activation, % at 7.58 µM;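 active = mean normalized replicate activation at least 10% and every replicate at or above 10%; inconclusive = only one of the two criteria met; inactive = mean below 10% and not all replicates reach 10%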;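 also: 0% = median of on-plate neutral control wells and 100% = ellipticine 6 µM median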
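Material: SV40-immortalized XiGFP fibroblast cells, line 68-5-11 | Buffer or medium: DMEM containing 5-aza-dC | Dosing: One concentration, pinned | Times: 3 d treatment, 15 min room-temperature fixation | Controls: Ellipticine 6 µM positive control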
Cneo AK release = Cryptococcus neoformans lysis via adenylate kinase release. C. neoformans lysis, adenylate kinase release luminescence, 4 h; normalised: neutral wells 0, clomiphene wells 100. AID 651654. lysis activity, % at 15 µM. 0.2% of 360,000 active;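 active = mean lysis activity across replicates of at least 80%, whatever share of replicates individually reach that level; inactive = mean lysis activity below 80%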
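Schedule: static 4 h at 37 °C with compound, 1 h detection; system: C. neoformans cells; benchmarks: Clomiphene as positive control; buffer or medium: fresh YPD medium; measure: luminescence rise reflecting yeast cell lysis; measured by: luminescent adenylate kinase detection reagent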
FN deposition inh = fibronectin deposition inhibition; AH1F fibroblasts, Alexa488-fibronectin deposition fluorescence, overnight; inhibition, % at 12.6 µM; 0.086% of 350,000 active;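 active = mean inhibition across replicates of 30% or more, regardless of how many single replicates reach that level; inconclusive = mean under 30% yet at least half of replicates reach 30%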;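 also: positive control wells lacked labelled fibronectin entirely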
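Assay system: AH1F fibroblasts / Quantity: 10000 cells per well / Medium: DMEM plus 2% serum, read in PBS / Reagent: labelled fibronectin 24 nM / Dosing: single dose, pinned / Times: 1 h cell attachment, overnight exposure to compound and label / Signal: fluorescence, ex 485 nm, em 525 nm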
DENV2 CPE = protects cells from dengue virus 2 cytopathic effect; 1.7% of 350,000 active; CPE inhibition, % at 9.99 µM; DENV2-infected cells, cytopathic effect rescue, plate reader; AID 651640; in the data active = CPE inhibition above about 20%, passing the limit was not always enough; inconclusive = no clear call, values can overlap the other calls; tested in BHK-21 cells;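 also: 0% = median of neutral control wells and 100% = median of positive control wells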
F508del corr = correctors of CFTR F508del function in bronchial epithelial cells; activity (quench increase), % at 7.58 µM; 0.36% of 350,000 active; CFBE cells, YFP halide quenching; stimulated with forskolin plus potentiator P3; % fluorescence drop versus neutral controls; AID 720511;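 active = mean added fluorescence quench of at least 8% versus neutral control, with both replicates also reaching 8%; inconclusive = only one of the mean or replicate conditions met; inactive = mean below 8% and not both replicates reaching 8%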;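 also: cells transiently co-express mutant CFTR-F508del with the halide-sensitive YFP; corrector assay measuring rescue of mutant channel to the surface after 24 h compound exposure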
An asterisk follows results filed as active.

How did COc1cccc(C#Cc2cnc3c(c2)C(=O)N([C@H](C)CO)C[C@H](C)[C@@H](CN(C)C(=O)C2CCC2)O3)c1 do in these assays?
PGC1a acetyl inh: -27; Xi reactivation: -1; Cneo AK release: 3; DENV2 CPE: -3; F508del corr: 2

How did C[C@@H]1CN([C@@H](C)CO)C(=O)c2cc(NS(=O)(=O)c3ccc(Cl)cc3)ccc2O[C@@H](C)CCCCO[C@H]1CN(C)S(=O)(=O)c1cccs1 do in these assays?
PGC1a acetyl inh: 1; Xi reactivation: 0; Cneo AK release: -1; FN deposition inh: 11; DENV2 CPE: 36*; F508del corr: 1

How did O=C(O)/C=C/c1cnc[nH]1 do in these assays?
PGC1a acetyl inh: 106*; Xi reactivation: 0; Cneo AK release: -1; FN deposition inh: -8; DENV2 CPE: 12; F508del corr: -4

How did COc1ccc(CN(C)C[C@H]2OCCCC[C@H](C)Oc3ccc(NS(=O)(=O)c4ccccc4)cc3C(=O)N([C@@H](C)CO)C[C@@H]2C)cc1 do in these assays?
PGC1a acetyl inh: -7; Xi reactivation: 0; Cneo AK release: 5; FN deposition inh: -11; DENV2 CPE: -6; F508del corr: 2

What do the screens show for `CC(C)CC#Cc1cnc2c(c1)C(=O)N([C@@H](C)CO)C[C@H](C)[C@H](CN(C)Cc1ccc(C(=O)O)cc1)O2`?
PGC1a acetyl inh: 11; Xi reactivation: 0; Cneo AK release: 6; DENV2 CPE: 78*; F508del corr: -2

How did Cc1noc(/C=C/N(C)C)c1S(=O)(=O)N(C)CC(=O)NC1CCCCC1 do in these assays?
PGC1a acetyl inh: 43*

How did C[C@H](CO)N1C[C@H](C)[C@H](CN(C)S(=O)(=O)c2ccc(F)cc2)Oc2c(NS(=O)(=O)c3ccccc3)cccc2C1=O do in these assays?
PGC1a acetyl inh: -6; Xi reactivation: 0; Cneo AK release: -3; DENV2 CPE: -7; F508del corr: 1

What do the screens show for `COc1cc(Nc2c3c(nc4ccccc24)CCC3)cc(OC)c1OC`?
PGC1a acetyl inh: -34; Xi reactivation: 0; Cneo AK release: 0; FN deposition inh: 9; DENV2 CPE: -5; F508del corr: 8.6*

Results for Nc1ccccc1C(=O)N1O[C@@H]2C=C[C@H]1C2 ?
PGC1a acetyl inh: 1; Xi reactivation: 0; Cneo AK release: 3; FN deposition inh: -3; DENV2 CPE: -7; F508del corr: 8.6*

Results for CC1CC2=C(C(=O)O1)C(c1ccc(Cl)cc1)Nc1ccccc1N2 (stereo not drawn) ?
Xi reactivation: 0; FN deposition inh: 7; DENV2 CPE: 88*; F508del corr: -2

What do the screens show for `CCC(=O)N1C[C@H](C)[C@H](OC)CN(C)C(=O)c2cc(NC(=O)COC)ccc2OC[C@H]1C`?
PGC1a acetyl inh: 1; Xi reactivation: 0; Cneo AK release: 0; FN deposition inh: -22; DENV2 CPE: 21*; F508del corr: 0

What do the screens show for `C[C@H]1CCCCO[C@H](CN(C)Cc2ccc(Cl)c(Cl)c2)[C@@H](C)CN([C@@H](C)CO)C(=O)c2cc(NC(=O)NC3CCCCC3)ccc2O1`?
Xi reactivation: -1; Cneo AK release: -1; DENV2 CPE: 11; F508del corr: 2

What do the screens show for `O=C(c1cnccn1)N1CC(=O)N2[C@H](C1)[C@@H](c1ccc(/C=C/c3ccccc3)cc1)[C@@H]2CO`?
PGC1a acetyl inh: -1; Xi reactivation: 0; FN deposition inh: 3; DENV2 CPE: -1; F508del corr: -3

What do the screens show for `COC(=O)C1=C(C)N(CCCC(=O)O)C(=O)NC1c1ccc([N+](=O)[O-])cc1` (stereo not drawn)?
Xi reactivation: 1; Cneo AK release: 5; FN deposition inh: 3; DENV2 CPE: -12; F508del corr: -2

How did C[C@H]1CN([C@@H](C)CO)C(=O)c2cc(C3=CCCC3)cnc2O[C@@H]1CN(C)Cc1ccc(F)cc1 do in these assays?
PGC1a acetyl inh: -13; Xi reactivation: 0; Cneo AK release: 3; FN deposition inh: 3; DENV2 CPE: 7; F508del corr: 4

Results for C[C@H]1CN([C@@H](C)CO)S(=O)(=O)c2ccc(-c3ccccc3)cc2O[C@@H]1CN(C)C(=O)C1CCCCC1 ?
PGC1a acetyl inh: -15; Xi reactivation: 1; Cneo AK release: 5; DENV2 CPE: -10; F508del corr: 1

How did CN1C(=O)c2cc(NC(=O)c3cccc(F)c3)ccc2OC[C@H]2O[C@@H](CC(=O)O)CC[C@H]21 do in these assays?
PGC1a acetyl inh: -7; Xi reactivation: 0; Cneo AK release: -1; FN deposition inh: -3; DENV2 CPE: -1; F508del corr: 3

How did NS(=O)(=O)Oc1ccccc1 do in these assays?
PGC1a acetyl inh: 10; Xi reactivation: 0; Cneo AK release: 0; FN deposition inh: 7; DENV2 CPE: 52*; F508del corr: -1

How did CC(C)CC1C(=O)N(Cc2cn(Cc3ccco3)nn2)CCS(=O)(=O)N1Cc1ccc(-c2ccc(Cl)cc2)cc1 (stereo not drawn) do in these assays?
PGC1a acetyl inh: -9; Xi reactivation: 0; FN deposition inh: -4; DENV2 CPE: 23*; F508del corr: -5

What do the screens show for `COCCN(C[C@@H]1N[C@@H](CO)[C@H]1c1ccc(-c2cccnc2)cc1)C(C)=O`?
PGC1a acetyl inh: -1; Xi reactivation: 0; Cneo AK release: -1; FN deposition inh: 2; DENV2 CPE: 30*; F508del corr: 0

How did CNC(=S)N1N=C(c2ccc(C)cc2)CC1c1cc(OC)ccc1OC (stereo not drawn) do in these assays?
Xi reactivation: 0; FN deposition inh: 4; DENV2 CPE: 15; F508del corr: 2

Results for COc1ccc2c3c([nH]c2c1)[C@@H](CO)N(C(C)=O)CC31CCN(C(=O)Nc2c(C)noc2C)CC1 ?
PGC1a acetyl inh: 13; Xi reactivation: 0; DENV2 CPE: 21*; F508del corr: 1

Results for C[C@@H]1CN([C@@H](C)CO)C(=O)c2cc(-c3cncnc3)cnc2O[C@@H]1CN(C)Cc1ccccc1 ?
PGC1a acetyl inh: 1; Xi reactivation: 0; FN deposition inh: 0; DENV2 CPE: -4; F508del corr: 0

Results for O=C(Nc1ccc2c(c1)[C@H]1C[C@@H](CC(=O)N3CCOCC3)O[C@@H](CO)[C@H]1O2)c1cccnc1 ?
PGC1a acetyl inh: -6; Xi reactivation: 0; Cneo AK release: -7; FN deposition inh: -5; DENV2 CPE: 2; F508del corr: 2

Results for O=C(NCc1ccccc1F)Nc1nnc([C@H]2C[C@H](O)[C@@H](CO)O2)s1 ?
Xi reactivation: 0; Cneo AK release: 12; FN deposition inh: 3; DENV2 CPE: 3; F508del corr: 0

How did C[C@H](CO)N1C[C@H](C)[C@H](CN(C)S(=O)(=O)c2ccccc2)Oc2c(NC(=O)Nc3cccc4ccccc34)cccc2C1=O do in these assays?
PGC1a acetyl inh: 7; Xi reactivation: 0; DENV2 CPE: -6; F508del corr: 0

Results for C[C@H]1CN([C@@H](C)CO)C(=O)c2cccc(NC(=O)Nc3ccc(C(F)(F)F)cc3)c2O[C@@H]1CN(C)CC1CC1 ?
PGC1a acetyl inh: -29; Xi reactivation: 0; Cneo AK release: -5; DENV2 CPE: 31*; F508del corr: 2
